Experimental data taken from ChEMBL document CHEMBL4364267, “Hydrogen sulfide donating ent-kaurane and spirolactone-type 6,7-seco-ent-kaurane derivatives: Design, synthesis and antiproliferative properties” (Eur J Med Chem, 2019).
pIC50: −log10 of the molar value. The source made the active and inactive calls. The calls are words filed in the database; no cut-off is given here.

Key:
Bel-7402 [1] = test: Induction of apoptosis in human Bel7402 cells assessed as viable cells at 0.90 uM after 48 hrs by Annexin V-FITC/propidium iodide staining based flow cytometry (reference value: 97.22%); assay type: functional; conditions: Bel-7402, 48 h, read-out: Activity
How it was run: (§1)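 Bel-7402 cells in 6-well plates treated with 0, 0.45, 0.90 or 1.80 μM, washed twice with PBS and resuspended in annexin V binding buffer. Stained with annexin V-FITC and PI for 15 min at room temperature in the dark, then analysed by flow cytometry. Methods state 24 h exposure; the figure legend states 48 h.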

Bel-7402 [2] = test: Cell cycle arrest in human Bel7402 cells assessed as accumulation of cells at G1 phase at 0.90 uM after 48 hrs by propidium iodide/RNase staining based flow cytometric analysis (reference value: 30.95%); assay type: functional
Bel-7402 [3] = test: Cell cycle arrest in human Bel7402 cells assessed as accumulation of cells at S phase at 0.45 uM after 48 hrs by propidium iodide/RNase staining based flow cytometric analysis (reference value: 39.09%); assay type: functional
Bel-7402 [4] = test: Cell cycle arrest in human Bel7402 cells assessed as accumulation of cells at G2 phase at 0.90 uM after 48 hrs by propidium iodide/RNase staining based flow cytometric analysis (reference value: 29.97%); assay type: functional
PBMC = test: Cytotoxicity against human PBMC assessed as reduction in cell viability after 72 hrs by MTT assay; assay type: cell-based
How it was run: (§2)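 MTT assay over 72 h, compounds at 64, 16, 4, 1, 0.25, 0.0625 and 0.015625 μM. MTT solution (5 mg/mL) and DMSO added afterwards, 10 min at room temperature, absorbance read at 490 nm. IC50 calculated as the mean ± SD of three independent experiments.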

Bel-7402 [5] = test: Induction of apoptosis in human Bel7402 cells assessed as late apoptotic cells at 1.80 uM after 48 hrs by Annexin V-FITC/propidium iodide staining based flow cytometry (reference value: 0.68%); assay type: functional; how it was run: as §1
[6] = Selectivity index, ratio of IC50 for human L02 cells to IC50 for human Bel7402 cells after 72 hrs by MTT assay; assay type: toxicity; conditions: L02 cells versus Bel7402 cells, read-out: Ratio IC50
Bel-7402 [7] = test: Cell cycle arrest in human Bel7402 cells assessed as accumulation of cells at G2 phase at 0.45 uM after 48 hrs by propidium iodide/RNase staining based flow cytometric analysis (reference value: 29.97%); assay type: functional
L02 = test: Cytotoxicity against human L02 cells assessed as reduction in cell viability after 72 hrs by MTT assay; assay type: cell-based; conditions: L02, 72 h; how it was run: as §2
Bel-7402 [8] = test: Induction of apoptosis in human Bel7402 cells assessed as reduction in Bcl-2 expression at 0.90 to 1.80 uM after 48 hrs by Western blot analysis; assay type: functional, cell-based
Bel-7402 [9] = test: Induction of mitochondrial membrane potential loss in human Bel7402 cells assessed as cell population with mitochondrial membrane potential collapse at 1.80 uM after 48 hrs by JC1 staining-based flow cytometry analysis (reference value: 1.28%); assay type: functional
How it was run: (§3)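 Bel-7402 cells in 6-well plates exposed for 48 h to 0, 0.45, 0.90 or 1.80 μM, DMSO as vehicle. Washed with PBS and stained with JC-1 at room temperature in the dark. Cells with collapsed membrane potential counted by flow cytometry.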

Bel-7402 [10] = test: Induction of apoptosis in human Bel7402 cells assessed as increase in cleaved PARP expression at 0.45 to 1.80 uM after 48 hrs by Western blot analysis; assay type: functional, cell-based
Bel-7402 [11] = test: Induction of mitochondrial membrane potential loss in human Bel7402 cells assessed as cell population with mitochondrial membrane potential collapse at 0.45 uM after 48 hrs by JC1 staining-based flow cytometry analysis (reference value: 1.28%); assay type: functional; how it was run: as §3
Bel-7402 [12] = test: Induction of apoptosis in human Bel7402 cells assessed as early apoptotic cells at 0.90 uM after 48 hrs by Annexin V-FITC/propidium iodide staining based flow cytometry (reference value: 2.09%); assay type: functional; how it was run: as §1
Bel-7402 [13] = test: Induction of apoptosis in human Bel7402 cells assessed as viable cells at 1.80 uM after 48 hrs by Annexin V-FITC/propidium iodide staining based flow cytometry (reference value: 97.22%); assay type: functional; conditions: Bel-7402, 48 h, read-out: Activity; how it was run: as §1
Bel-7402 [14] = test: Induction of apoptosis in human Bel7402 cells after 48 hrs by Annexin V-FITC/propidium iodide staining based assay; assay type: functional, cell-based; how it was run: as §1
Bel-7402 [15] = test: Induction of apoptosis in human Bel7402 cells assessed as reduction in procaspase-3 expression at 0.90 to 1.80 uM after 48 hrs by Western blot analysis; assay type: functional, cell-based
Bel-7402 [16] = test: Cell cycle arrest in human Bel7402 cells assessed as accumulation of cells at S phase at 1.80 uM after 48 hrs by propidium iodide/RNase staining based flow cytometric analysis (reference value: 39.09%); assay type: functional
Bel-7402 [17] = test: Cell cycle arrest in human Bel7402 cells assessed as accumulation of cells at G2 phase at 1.80 uM after 48 hrs by propidium iodide/RNase staining based flow cytometric analysis (reference value: 29.97%); assay type: functional
K562 = test: Antiproliferative activity against human K562 cells assessed as reduction in cell viability after 72 hrs by MTT assay; assay type: functional, cell-based; conditions: K562, 72 h; how it was run: as §2
Bel-7402 [18] = test: Induction of apoptosis in human Bel7402 cells assessed as reduction in Bcl-xl expression at 0.90 to 1.80 uM after 48 hrs by Western blot analysis; assay type: functional, cell-based
Bel-7402 [19] = test: Cell cycle arrest in human Bel7402 cells assessed as accumulation of cells at S phase at 0.90 uM after 48 hrs by propidium iodide/RNase staining based flow cytometric analysis (reference value: 39.09%); assay type: functional
Bel-7402 [20] = test: Induction of apoptosis in human Bel7402 cells assessed as necrotic cells at 1.80 uM after 48 hrs by Annexin V-FITC/propidium iodide staining based flow cytometry (reference value: 0.01%); assay type: functional; how it was run: as §1

pIC50 (K562): 6.00
SMILES: C=C1C(=O)[C@@]23C(=O)OC[C@]4(C(=O)CCC(C)(C)[C@H]4C=O)[C@@H]2CC[C@@H]1[C@H]3OC(=O)CCCC(=O)Oc1ccc(-c2cc(=S)ss2)cc1
viability at 0.9 µM (Bel-7402 [1]): 72.5%
Activity (Bel-7402 [2]): 42.3%
Activity (Bel-7402 [3]): 40.42%
Activity (Bel-7402 [4]): 19.81%
pIC50 (PBMC): 4.70
Activity (Bel-7402 [5]): 36.64%
selectivity ratio at 72 h [6]: 24
Activity (Bel-7402 [7]): 22.21%
pIC50 (L02): 4.68
Activity (Bel-7402 [8]): Active
Activity (Bel-7402 [9]): 58.59%
Activity (Bel-7402 [10]): Active
Activity (Bel-7402 [11]): 18.48%
Activity (Bel-7402 [12]): 15.17%
viability at 1.8 µM (Bel-7402 [13]): 43.6%
Activity (Bel-7402 [14]): Dose-dependent effect
Activity (Bel-7402 [15]): Active
Activity (Bel-7402 [16]): 34.52%
Activity (Bel-7402 [17]): 15.91%
Activity (Bel-7402 [18]): Active
Activity (Bel-7402 [19]): 37.9%
Activity (Bel-7402 [20]): 1.05%
